An excerpt weighted towards active compounds, which were near 3.7% of everything screened.
Kir21 inh – inhibitors of mouse Kir2.1 inward-rectifier potassium channel; Inward rectifier potassium channel 2 (Mus musculus), P35561; HEK293-Kir2.1, FluxOR thallium flux fluorescence; stronger effect = lower value; B-score at 10 µM; hit rate 0.85% among 310,000; AID 1672, 2009;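 active means fluorescence ratio B-score at or below minus 3 SD of library scores, with starting-brightness B-score within 2 SD, cut at about -4.2 in these data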;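 further: channel flux triggered by added potassium and thallium sulfate stimulus; B-score of peak minus minimum fluorescence over baseline after thallium stimulus; more negative B-score means stronger Kir2.1 block with less thallium influx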
KCNK9 block – KCNK9 potassium channel inhibitors, primary screen, HEK293 cells, thallium flux | Potassium channel subfamily K member 9 (Homo sapiens), Q9NPC2 | FluxOR thallium flux fluorescence; stronger effect = lower value | B-score at 10 µM | hit rate 1.2% among 310,000 | AID 488922, 2010;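 active means ratio B-score over 3 SD below the library mean, with starting fluorescence within 5 SD of its mean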;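 further: negative B-score means less thallium flux so channel inhibition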
hERG protect – hERG rescue from dofetilide block, primary screen, cell-based, CHO-hERG, FluxOR thallium flux, dofetilide IC70; dofetilide IC70 present; activation (rescue from dofetilide block), less the hit threshold, % at 10 µM; hit rate 0.51% among 310,000; AID 1511, 2009;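 active means activation above the mean of controls blocked by dofetilide plus 5 SD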;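 further: thallium influx through hERG after potassium depolarization seen as dye fluorescence rise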
KCNK3 block – human KCNK3 channel inhibitors, primary screen, CHO cells, FluxOR thallium flux, B-score; Potassium channel subfamily K member 3 (Homo sapiens), O14649; FluxOR fluorescence; stronger effect = lower value; B-score at 10 µM; hit rate 0.84% among 340,000; AID 602410, 2012;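 active means B-score under library mean minus 4 SD, starting fluorescence ratio at most library mean plus 5 SD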;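 further: more negative B-score means stronger inhibition of thallium flux through KCNK3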
Target sequence (O14649 whole entry, looked up): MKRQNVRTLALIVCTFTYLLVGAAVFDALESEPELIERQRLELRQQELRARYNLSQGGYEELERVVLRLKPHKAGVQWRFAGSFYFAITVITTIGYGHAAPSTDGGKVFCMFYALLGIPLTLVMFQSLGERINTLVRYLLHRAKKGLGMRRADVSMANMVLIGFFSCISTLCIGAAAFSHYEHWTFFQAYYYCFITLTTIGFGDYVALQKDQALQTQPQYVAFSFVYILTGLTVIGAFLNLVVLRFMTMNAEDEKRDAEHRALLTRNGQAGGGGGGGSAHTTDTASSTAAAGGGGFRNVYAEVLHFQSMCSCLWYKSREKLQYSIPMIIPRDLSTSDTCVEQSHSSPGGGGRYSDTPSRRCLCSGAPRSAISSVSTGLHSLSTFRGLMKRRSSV
KCNQ1 pot – potentiators or activators of KCNQ1 channel, primary screen, cell-based, thallium flux, high-throughput; Potassium voltage-gated channel subfamily KQT member 1 (Homo sapiens), P51787; CHO-K1 KCNQ1, thallium flux FluxOR fluorescence; stronger effect = higher value; B-score at 10 µM; hit rate 0.35% among 310,000; AID 2648, 2010;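 active means fluorescence ratio B-score, a plate-corrected score, at least three library SD, with initial intensity B-score within 5 SD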
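Doses: Single concentration per compound, DMSO matched to controls | Test system: KCNQ1-transfected CHO-K1 cells | Timing: 90 min dye loading and 20 min compound exposure, both at room temperature | Measured by: Kinetic FluxOR thallium fluorescence, 10-s 1-Hz baseline, 110-s post-stimulus read | Medium: Assay buffer with matched DMSO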
KCNQ1 block – inhibitors of human KCNQ1 channel, primary screen, cell-based, thallium flux, high-throughput; Potassium voltage-gated channel subfamily KQT member 1 (Homo sapiens), P51787; CHO-K1 KCNQ1, FluxOR thallium flux fluorescence; stronger effect = higher value; B-score at 10 µM; hit rate 1.3% among 310,000; AID 2642, 2010;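 active means compounds whose thallium flux B-score, printed positive for inhibition, exceeds three library SD while starting fluorescence stays within three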;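 further: channel opened by potassium depolarization with thallium stimulus after 20 min compound exposure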
KCNK3 confirm – retest of human KCNK3 channel inhibitors, confirmation, CHO cells, FluxOR thallium flux, triplicate; shares compounds with KCNK3 block; FluxOR fluorescence; 0% buffer, 100% carvedilol maximal block; hit rate 99% among 2,400; ratio percent of control, % at 10 µM;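 active means ratio percent of control, averaged over triplicates, above buffer control mean plus 5 SD, cut at about 64% in these data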;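 further: ratio is the fluorescence rise from min to max over baseline after thallium stimulus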
KCNK3 uninduced – thallium flux inhibition in non-induced cells, primary screen, counter-screen for KCNK3 inhibitor project, cell-based, non-induced KCNK3 line, FluxOR thallium, triplicate | shares compounds with KCNK3 block | non-induced KCNK3 parental cells; stronger effect = lower value | thallium flux ratio (lower = more inhibition) at 10 µM | hit rate 40% among 2,400;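 active means thallium flux ratio, averaged over three wells, more than 5 SD below the buffer control mean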;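 further: host cells are CHO cells without KCNK3 induction; ratio is peak minus trough fluorescence over baseline then normalized to buffer controls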
* marks the source's active call; other numbers are inactive results; i = inactive; · = not tested or not shown.

SMILES | Kir21 inh | KCNK9 block | hERG protect | KCNK3 block | KCNQ1 pot | KCNQ1 block | KCNK3 confirm | KCNK3 uninduced
CN(C)c1ccc(CNc2ncnc3sccc23)cc1 | -0.15 | i | -8.1 | i | i | i | · | ·
CCOc1ccccc1N1CCN(C(=S)NCc2ccc(Cl)cc2)CC1 | -0.05 | i | -12.1 | -9.04* | i | i | 119.3* | i
Cc1ccc(N(CCC#N)C(=O)CSc2nnc3ccccn23)cc1 | · | · | · | i | · | · | · | ·
COc1cc(-c2cc(C(=O)Nc3ccccc3N3CCOCC3)c3ccccc3n2)cc(OC)c1OC | 1.3 | i | -11.7 | -9.01* | i | 6* | 102.0* | 0.158*
COc1cccc(O)c1CN1CCC(C(=O)Nc2ccc(-c3cccc(C)c3)cc2)CC1 | 0.73 | i | -22.1 | -11.3* | i | 6* | 124.7* | i
O=C(/C=C/c1ccc(O)c(O)c1)OCCc1ccccc1 | -0.94 | i | -12.8 | -12.3* | i | i | 84.0* | 0.141*
CCOC(=O)c1cc(NC(=O)NC2CCCCC2)c(C)nc1C | 0.33 | i | -10.4 | i | i | i | · | ·
CCc1ccc2c(c1)C1(NN=C(c3cccc4ccccc34)S1)C(=O)N2 (stereo not drawn) | -0.66 | i | -1.7 | -12.6* | i | 15* | 148.7* | 0.132*
COc1ccc(NC(=S)N2CCN(C/C=C/c3ccccc3)CC2)c(OC)c1 | -0.55 | i | -6.2 | i | i | i | · | ·
O=C(NCCN1CCOCC1)c1cccc(S(=O)(=O)N2CCCC2)c1 | 0.84 | i | -2.8 | i | i | i | · | ·
CC(C)n1c(CN2CCN(C(=O)c3ccco3)CC2)nc2c1c(=O)n(C)c(=O)n2C | 0.86 | i | -5.8 | i | i | i | · | ·
CCOc1ccccc1CNS(=O)(=O)c1ccc2c(c1)oc(=O)n2C | -2.22 | i | -2.3 | i | i | i | · | ·
CC(C)(C)OC(=O)NCCCCCc1nnc(SCC(=O)Nc2cccc(Cl)c2)o1 | -1.32 | i | -17.1 | -9.25* | i | i | 116.7* | 0.152*
Cc1ccsc1C(=O)N1CCCC(CO)(Cc2ccccc2)C1 (stereo not drawn) | 1.72 | i | -5.8 | i | i | i | · | ·
c1cncc(CNc2nc(-c3cccnc3)nc3ccccc23)c1 | -1.28 | i | -13.9 | i | i | i | · | ·
COc1ccc(NC2CCCN(C(=O)CCc3cn[nH]c3)C2)cc1 (stereo not drawn) | -0.18 | i | -6.7 | i | i | i | · | ·
O=C(c1cc2nc(-c3ccc(F)cc3)cc(C(F)(F)F)n2n1)N1CCCCC1c1cccnc1 (stereo not drawn) | 0.44 | i | -23.0 | -10.9* | i | i | 120.7* | 0.142*
CCOc1ccccc1/C=N/N1CCN(Cc2ccccc2)CC1 | -0.79 | i | -5.8 | -11.1* | i | i | 83.3* | i
O=C(NC(=S)N1CCN(C/C=C/c2ccccc2)CC1)c1ccco1 | 1.12 | i | -10.3 | i | i | i | · | ·
COC(=O)C1SCCN1S(=O)(=O)c1ccc(Cl)cc1 (stereo not drawn) | 0.86 | i | -8.4 | i | i | i | · | ·
O=C(OCC1CCC=CO1)C1CCC=CO1 (stereo not drawn) | · | · | · | i | · | · | · | ·

Compound activity: PubChem, Johns Hopkins Ion Channel Center
